ABCB1 block – blocks JC-1 efflux by human ABCB1 transporter. P08183. AID 1326. 190,000 compounds, 0.067% hits. CCRF-Adr cells, flow cytometry. inhibition, % at 6.6 µM; in the data active means inhibition above about 40%;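 further: higher value means more JC-1 retained so stronger ABCB1 efflux block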
WT yeast gro inh – growth inhibition of WT yeast, mitochondrial fusion screen; AID 1362; mitochondrial fusion phenotypic screen, WT strain; 190,000 compounds, 2.1% hits; inhibition, % at 10 µM; in the data active means inhibition above about 58%; tested in S. cerevisiae
MEKK3 PB1 HTS – modulators (inhibitors or enhancers) of MEK5 binding to human MEKK3 PB1 domain; bead-based flow cytometry, Alexa488-MEK5 binding to MEKK3; actives lie on both sides; 0 = blocked by unlabeled MEK5, 100 = vehicle; AID 1529; 290,000 compounds, 1.4% hits; binding response (% of control), % at 10 µM;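 active means binding response more than 3 SD above or below the average of its plate-row segment, actives on both sides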;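 further: Alexa488 bead fluorescence after subtracting the streptavidin-only scavenger bead signal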
ABCG2 inh – human ABCG2 inhibition, ABCB1 as counter-screen. AID 1325. Q9UNQ0. inhibition, % at 6.6 µM. 190,000 compounds, 0.1% hits. IgMXP3 cells, JC-1 efflux, flow cytometry;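 active means inhibition above 80%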
Target sequence (Q9UNQ0 whole entry, looked up): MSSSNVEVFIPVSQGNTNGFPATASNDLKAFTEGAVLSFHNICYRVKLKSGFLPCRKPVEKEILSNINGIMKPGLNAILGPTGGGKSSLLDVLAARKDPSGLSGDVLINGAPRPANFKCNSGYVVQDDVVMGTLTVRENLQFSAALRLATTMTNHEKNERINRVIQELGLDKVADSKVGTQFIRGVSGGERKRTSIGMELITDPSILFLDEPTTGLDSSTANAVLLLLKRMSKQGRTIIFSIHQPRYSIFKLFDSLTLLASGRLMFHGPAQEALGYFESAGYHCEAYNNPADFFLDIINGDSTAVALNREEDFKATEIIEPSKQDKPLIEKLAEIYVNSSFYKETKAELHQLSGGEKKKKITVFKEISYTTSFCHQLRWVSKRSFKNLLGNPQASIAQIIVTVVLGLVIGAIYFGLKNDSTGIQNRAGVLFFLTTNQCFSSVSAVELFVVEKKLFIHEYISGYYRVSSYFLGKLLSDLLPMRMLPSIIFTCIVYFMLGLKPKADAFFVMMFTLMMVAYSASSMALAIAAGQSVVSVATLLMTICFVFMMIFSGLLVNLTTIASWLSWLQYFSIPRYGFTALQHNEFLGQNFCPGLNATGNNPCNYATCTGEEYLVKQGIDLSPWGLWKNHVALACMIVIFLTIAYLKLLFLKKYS
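System: two drug-resistant human cell lines, ABCG2 and ABCB1; controls: nicardipine high and DMSO low controls; times: 10 min exposure at 25 °C with rotation, no wash; detection: flow cytometry of retained JC-1 fluorescence; read-out basis: percent efflux inhibition, scaled nicardipine 100% to DMSO 0%; doses: one concentration, 6.6 µM final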
MEKK2 mut-MEK5 – signal of MEK5 binding to mutant human MEKK2 PB1 domain; bead flow cytometry, Alexa488-MEK5 binding to MEKK2 mutant; percent response, % at 10 µM; 290,000 compounds, 0.35% hits; in the data active means percent response above about 24%, passing the limit was not always enough
MEKK2wt PB1 HTS – raises or lowers MEK5 binding to wildtype human MEKK2 PB1 domain; Q9Y2U5; bead flow cytometry, Alexa488-MEK5 binding to MEKK2 WT; actives lie on both sides; binding response (% of control), % at 10 µM; 290,000 compounds, 1.1% hits; in the data active means binding response below about 67% or above about 130%
MEKK2wt confirm – raises or lowers MEK5 binding to wildtype human MEKK2, retest. shares compounds with MEKK3 PB1 HTS. bead flow cytometry, Alexa488-MEK5 binding to MEKK2 WT; actives lie on both sides. binding response (% of control), % at 10 µM. 5,900 compounds, 2.4% hits. AID 1892; in the data active means binding response below about 16% or above about 210%; inactive means in between
MEKK2mut-MEK5 – signal of MEK5 binding to mutant human MEKK2, retest; shares compounds with MEKK3 PB1 HTS; bead flow cytometry, Alexa488-MEK5 binding to MEKK2 mutant; AID 1893; 5,900 compounds, 2% hits; percent response, % at 10 µM; in the data active means percent response mostly above about 71%, no sharp cut-off; inactive means mostly below about 38%;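 further: higher means compound restores mutant binding toward wildtype level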
MEKK3 confirm – MEKK3-MEK5 PB1 inhibition, single concentration confirmation | 5,900 compounds, 1.8% hits | AID 1894 | bead flow cytometry, Alexa488-MEK5 binding to MEKK3; stronger effect = lower value | binding response (% of control), % at 10 µM | shares compounds with MEKK3 PB1 HTS;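 active means binding response below 72% of control, or above a set upper limit, though filed actives all read lower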
Hits are given with their value; [ ] = dose if it differs, or a comment. Most compounds without a hit are left out; they make up all but 3.5% or so of the library.

Screening COc1ccc(N(C(=O)c2ccco2)S(=O)(=O)c2ccccc2)cc1 returned ABCB1 block inactive, WT yeast gro inh inactive, MEKK3 PB1 HTS inactive, ABCG2 inh inactive, MEKK2 mut-MEK5 inactive and MEKK2wt PB1 HTS inactive.
For Fc1ccc(CSc2ccc(-c3ccc4c(c3)OCO4)nn2)cc1 the results were ABCB1 block inactive, WT yeast gro inh inactive, MEKK3 PB1 HTS 135.0, ABCG2 inh inactive, MEKK2 mut-MEK5 inactive, MEKK2wt PB1 HTS inactive, MEKK2wt confirm inactive, MEKK2mut-MEK5 inactive and MEKK3 confirm inactive.
`COc1ccc(Cl)cc1N1CCN(CCNC(=O)Nc2ccccc2C)CC1` gave ABCB1 block inactive, WT yeast gro inh inactive and ABCG2 inh inactive.
`CCN(CC)c1ccc(C=Nc2ccc(C#N)cc2)c(O)c1` gave ABCB1 block inactive, WT yeast gro inh inactive, MEKK3 PB1 HTS inactive, ABCG2 inh inactive, MEKK2 mut-MEK5 inactive, MEKK2wt PB1 HTS 67.0[inhibitor], MEKK2wt confirm inactive, MEKK2mut-MEK5 inactive and MEKK3 confirm inactive.
For COc1ccc(NC(=O)CN2C(=O)CSC(C)C2=O)c(OC)c1 (stereo not drawn) the results were ABCB1 block inactive, WT yeast gro inh inactive, MEKK3 PB1 HTS 137, ABCG2 inh inactive, MEKK2 mut-MEK5 inactive, MEKK2wt PB1 HTS inactive, MEKK2wt confirm inactive, MEKK2mut-MEK5 inactive and MEKK3 confirm inactive.
Screening COc1ccc(NC(=O)c2cc(-c3cc(C)cc(C)c3O)n[nH]2)cc1Cl returned ABCB1 block inactive, WT yeast gro inh 66, MEKK3 PB1 HTS inactive, ABCG2 inh inactive, MEKK2 mut-MEK5 inactive, MEKK2wt PB1 HTS 167, MEKK2wt confirm inactive, MEKK2mut-MEK5 inactive and MEKK3 confirm inactive.
COc1cccc(S(=O)(=O)Nc2ccc3c(c2)OCCO3)c1 was read as MEKK3 PB1 HTS inactive, MEKK2 mut-MEK5 inactive and MEKK2wt PB1 HTS inactive.
Screening CN1CCN(CCCCOc2ccccc2C=O)CC1 returned ABCB1 block inactive, WT yeast gro inh inactive, MEKK3 PB1 HTS 128, ABCG2 inh inactive, MEKK2 mut-MEK5 inactive, MEKK2wt PB1 HTS 200, MEKK2wt confirm inactive, MEKK2mut-MEK5 inactive and MEKK3 confirm inactive.
`COc1cc(OC)c(C2Nc3ccccc3NC3=C2C(=O)CC(C)(C)C3)cc1OC` (stereo not drawn) gave MEKK3 PB1 HTS inactive, MEKK2 mut-MEK5 inactive and MEKK2wt PB1 HTS inactive.
For CCCN(CC1CC1)C(=S)Nc1ccc(Oc2ccccc2)cc1 the results were ABCB1 block inactive, WT yeast gro inh inactive, MEKK3 PB1 HTS inactive, ABCG2 inh inactive, MEKK2 mut-MEK5 inactive and MEKK2wt PB1 HTS inactive.
For CCOC(=O)N1CCN(C(=O)CSc2ccc3nnc(CCNC(=O)c4ccc(OC)cc4)n3n2)CC1 the results were ABCB1 block inactive, WT yeast gro inh inactive, MEKK3 PB1 HTS inactive, ABCG2 inh inactive, MEKK2 mut-MEK5 inactive and MEKK2wt PB1 HTS inactive.
`O=C(Nc1cccc(F)c1)c1cccnc1NCCc1ccccc1` gave ABCB1 block inactive, WT yeast gro inh inactive, MEKK3 PB1 HTS inactive, ABCG2 inh inactive, MEKK2 mut-MEK5 inactive and MEKK2wt PB1 HTS inactive.
C(=C\c1nccc2c1[nH]c1ccccc12)/c1ccccc1 was read as MEKK3 PB1 HTS inactive, MEKK2 mut-MEK5 inactive and MEKK2wt PB1 HTS inactive.
For COc1ccc(CCNC(=O)COc2ccc(-c3ccc(C#N)cc3)cc2)cc1 the results were ABCB1 block inactive, WT yeast gro inh inactive, MEKK3 PB1 HTS inactive, ABCG2 inh inactive, MEKK2 mut-MEK5 inactive and MEKK2wt PB1 HTS inactive.

Assay outcomes (PubChem)
